Data from ChEMBL document CHEMBL1156764, “Structure-based design of pteridine reductase inhibitors targeting African sleeping sickness and the leishmaniases” (J Med Chem, 2010).

Columns and labels:
Pteridine reductase 1 = molecular target: T1, Pteridine reductase 1 (Leishmania major, UniProt Q01782); assay: Inhibition of Leishmania major recombinant PTR1
T1 sequence (Q01782 whole entry): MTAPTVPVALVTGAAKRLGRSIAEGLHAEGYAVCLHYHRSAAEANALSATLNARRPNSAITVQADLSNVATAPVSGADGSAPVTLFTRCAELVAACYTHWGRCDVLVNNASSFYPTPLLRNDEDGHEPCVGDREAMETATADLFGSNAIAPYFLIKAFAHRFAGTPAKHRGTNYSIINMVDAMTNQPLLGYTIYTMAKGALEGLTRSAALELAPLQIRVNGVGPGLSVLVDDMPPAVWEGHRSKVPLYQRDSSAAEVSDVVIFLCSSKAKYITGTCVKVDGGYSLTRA
Procedure, shortened: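 Recombinant L. major PTR1, stored at 15 mg mL^-1 (stock) in 50 mM Tris-HCl, 250 mM NaCl, 20% glycerol, pH 7.5. Substrate was H2B, with a 10 mM stock in 0.1 M NaOH. Compound stocks were 100 mM in DMSO. IC50 came from dose–response fits corrected with Morrison's tight-binding equation. Ki was calculated from IC50 using the competitive-inhibition equation.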

[1] = Inhibition of Trypanosoma brucei recombinant PTR1
Procedure, shortened: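 Recombinant enzyme stored at 15 mg mL^-1 in 50 mM Tris-HCl, 250 mM NaCl, 20% glycerol, pH 7.5. Substrate was H2B, prepared as a 10 mM stock in 0.1 M NaOH. Compound stocks were 100 mM in DMSO. IC50 came from dose–response plots fitted with Morrison's tight-binding equation. Ki was calculated from IC50 assuming competitive inhibition.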

[2] = system: Trypanosoma brucei brucei; assay: Antitrypanosomal activity against Trypanosoma brucei brucei Lister 427 blood stream form by Alamar blue assay; format: functional; conditions: read-out: ED50 (the source's name)
Procedure, shortened: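 Bloodstream-form Lister 427 grown at 37 °C, 5% CO2 in HMI-9 with neomycin pressure (T7 polymerase and tetracycline repressor lines), fetal calf serum 10%, folate not reduced. Exposed to increasing inhibitor concentrations. Viability read by Alamar blue. ED50 taken from dose–response plots. Three separate determinations, each in quadruplicate (n = 12).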

CC1=Nc2c(N)nc(N)nc2NC1(C)C
Ki (Pteridine reductase 1): 12 µM
Ki [1]: > 35 µM

Nc1nc2[nH]ccc2c(=S)[nH]1
Ki (Pteridine reductase 1): > 27 µM
Ki [1]: > 35 µM

Nc1cc(NC2CC2)nc(N)n1
Ki (Pteridine reductase 1): > 27 µM
Ki [1]: > 35 µM

Nc1cc(SCc2ccccc2)nc(N)n1
Ki (Pteridine reductase 1): 0.6 µM
Ki [1]: 3.2 µM

Nc1nc2[nH]cc(CCc3ccccc3)c2c(=O)[nH]1
Ki (Pteridine reductase 1): > 27 µM

N#Cc1c(Br)[nH]c2nc(N)[nH]c(=O)c12
Ki (Pteridine reductase 1): > 27 µM
Ki [1]: 3.9 µM

CCc1ccc(-c2[nH]c3nc(N)[nH]c(=O)c3c2C#N)cc1
Ki (Pteridine reductase 1): 16.4 µM
Ki [1]: 0.5 µM

CC(C)c1nc2nc(N)nc(N)c2nc1C(C)C
Ki (Pteridine reductase 1): 0.24 µM
Ki [1]: 3.3 µM

N#Cc1c(-c2ccc3c(c2)OCO3)[nH]c2nc(N)[nH]c(=O)c12
Ki (Pteridine reductase 1): 2.6 µM
Ki [1]: 0.4 µM
EC50 [2]: 123 µM

Nc1cc(N)nc(N)n1
Ki (Pteridine reductase 1): > 27 µM
Ki [1]: > 35 µM

N#Cc1c[nH]c2nc(N)[nH]c(=O)c12
Ki (Pteridine reductase 1): > 27 µM
Ki [1]: 5.8 µM

COc1ccc(CSc2cc(N)nc(N)n2)cc1
Ki (Pteridine reductase 1): 2.7 µM
Ki [1]: 18 µM

COc1ccc(-c2[nH]c3nc(N)[nH]c(=O)c3c2C#N)cc1
Ki (Pteridine reductase 1): 3.4 µM
Ki [1]: 0.36 µM
EC50 [2]: 274 µM

N#Cc1c(-c2ccccc2)[nH]c2nc(N)[nH]c(=O)c12
Ki (Pteridine reductase 1): > 27 µM
Ki [1]: 0.71 µM

N#Cc1c(-c2cccc(C=O)c2)[nH]c2nc(N)[nH]c(=O)c12
Ki (Pteridine reductase 1): 4.2 µM
Ki [1]: 0.29 µM

Cc1ccc(Sc2cc(N)nc(N)n2)cc1
Ki (Pteridine reductase 1): 27 µM
Ki [1]: 5.4 µM

Nc1nc(N)c2nc(-c3ccccc3)c(N)nc2n1
Ki (Pteridine reductase 1): 3.4 µM
Ki [1]: 1.2 µM

Nc1nc2c(c(=O)[nH]1)CC=N2 [7-DEAZAGUANINE]
Ki [1]: > 35 µM

CCc1nc(N)nc(N)c1-c1ccc(Cl)cc1 [PYRIMETHAMINE]
EC50 [2]: 26.6 µM
